Key:
Muscle tissue = test: Biodistribution in Sprague-Dawley rat muscle at 1.48 to 2.22 MBq, iv measured at 5 mins by gamma counting analysis; assay type: ADME, organism-based; conditions: in vivo
In short: (§1)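 Male Sprague-Dawley rats (250 - 400 g), tail-vein injection of 1.48 - 2.22 MBq radiotracer under 2.5% isoflurane in oxygen; n=4 per time point, euthanized at 5, 30 and 60 min p.i. Brain regions obtained by gross dissection; peripheral tissues collected. Samples weighed, gamma-counted against a diluted-injectate standard; %ID/g calculated.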

Rattus norvegicus [1] = test: Biodistribution in Sprague-Dawley rat fat tissue at 1.48 to 2.22 MBq, iv measured at 5 mins by gamma counting analysis; assay type: ADME, organism-based, Adipose tissue; conditions: in vivo; in short: as §1
Bone [2] = test: Biodistribution in Sprague-Dawley rat bone at 1.48 to 2.22 MBq, iv measured at 5 mins by gamma counting analysis; assay type: ADME, organism-based, Bone element; conditions: in vivo; in short: as §1
Liver = test: Biodistribution in Sprague-Dawley rat liver at 1.48 to 2.22 MBq, iv measured at 30 mins by gamma counting analysis; assay type: ADME, organism-based; conditions: in vivo, 0.5 h; in short: as §1
Kidney = test: Biodistribution in Sprague-Dawley rat kidney at 1.48 to 2.22 MBq, iv measured at 30 mins by gamma counting analysis; assay type: ADME, organism-based; conditions: in vivo, 0.5 h; in short: as §1
Bone [3] = test: Biodistribution in Sprague-Dawley rat bone at 1.48 to 2.22 MBq, iv measured at 30 mins by gamma counting analysis; assay type: ADME, organism-based, Bone element; conditions: in vivo, 0.5 h; in short: as §1
Brain [4] = test: Biodistribution in Sprague-Dawley rat brain at 1.48 to 2.22 MBq, iv measured at 30 mins by gamma counting analysis; assay type: ADME, organism-based; conditions: in vivo, 0.5 h; in short: as §1
Blood = test: Biodistribution in Sprague-Dawley rat blood at 1.48 to 2.22 MBq, iv measured at 60 mins by gamma counting analysis; assay type: ADME, organism-based; conditions: in vivo, 1 h; in short: as §1
Rattus norvegicus [5] = test: Biodistribution in Sprague-Dawley rat fat tissue at 1.48 to 2.22 MBq, iv measured at 60 mins by gamma counting analysis; assay type: ADME, organism-based, Adipose tissue; conditions: in vivo, 1 h; in short: as §1
Brain [6] = test: Biodistribution in Sprague-Dawley rat brain at 1.48 to 2.22 MBq, iv measured at 60 mins by gamma counting analysis; assay type: ADME, organism-based; conditions: in vivo, 1 h; in short: as §1
Striatum = test: Biodistribution in Sprague-Dawley rat striatum at 1.48 to 2.22 MBq, iv measured at 30 mins by gamma counting analysis; assay type: ADME, organism-based; conditions: in vivo, 0.5 h; in short: as §1
Nucleic Acid [7] = test: Ratio of drug level in striatum to temporal region in cynomolgus monkey at 185 to 259 MBq, iv measured at 40 mins by micro PET image analysis; assay type: ADME, organism-based, Macaca fascicularis; conditions: in vivo
In short: (§2)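 Adult male cynomolgus macaques (~4–6 kg), three independent PET studies per tracer on a microPET Focus 220. Animals fasted 12 h and anesthetized with ketamine (10 mg/kg) plus glycopyrrolate (0.13 mg/kg) i.m. A 10 min positioning transmission scan and a 45 min attenuation transmission scan were run, then a 3 h dynamic emission scan after venous tracer injection. Regional TACs came from ROIs, expressed as SUV (body weight, injected dose).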

Nucleic Acid [8] = test: Ratio of drug level in striatum to cerebellum in cynomolgus monkey at 185 to 259 MBq, iv measured at 70 mins by micro PET image analysis; assay type: ADME, organism-based, Macaca fascicularis; conditions: in vivo; in short: as §2
[9] = Metabolic stability in cynomolgus monkey plasma assessed as compound remaining at 185 to 259 MBq, iv measured at 2 mins by HPLC analysis; assay type: ADME, organism-based, Macaca fascicularis; conditions: read-out: Stability
In short: (§3)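 Arterial blood (~1.5 mL) drawn at 2, 15, 30, 60 and 90 min p.i. into heparinized syringes, then centrifuged to plasma. Plasma deproteinated with 2 parts ice-cold methanol. Extract run on C-18 HPLC, MeCN/0.1 M ammonium formate pH 4.5, 0.9 mL/min, UV 254 nm. 1-min fractions over 16 min were well-counted and decay-corrected; parent percentage taken from recovered activity.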

Plasma = test: Retention time of the compound in cynomolgus monkey plasma at 185 to 259 MBq, iv by HPLC analysis; assay type: ADME, organism-based, Macaca fascicularis; in short: as §3
Putamen = test: Drug uptake in cynomolgus monkey putamen at 185 to 259 MBq, iv measured over 180 mins by micro PET image analysis; assay type: ADME, organism-based, Macaca fascicularis; conditions: in vivo, 3 h
In short: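 Adult male cynomolgus macaques (~4–6 kg), three studies per tracer, fasted 12 h. Induction with ketamine 10 mg/kg plus glycopyrrolate 0.13 mg/kg i.m. Transmission scans of 10 min for positioning and 45 min for attenuation correction, then a 3 h dynamic microPET emission scan after venous injection of 185 - 259 MBq. ROI time-activity curves expressed as SUV (body weight and injected dose).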

- Drug uptake (Muscle tissue): 0.166 % ID/g
- Drug uptake (Rattus norvegicus [1]): 0.119 % ID/g
- Drug uptake (Bone [2]): 0.182 % ID/g
- Drug uptake (Liver): 3.17 % ID/g
- Drug uptake (Kidney): 1.022 % ID/g
- Drug uptake (Bone [3]): 0.144 % ID/g
- Drug uptake (Brain [4]): 0.129 % ID/g
- Drug uptake (Blood): 0.287 % ID/g
- Drug uptake (Rattus norvegicus [5]): 0.124 % ID/g
- Drug uptake (Brain [6]): 0.149 % ID/g
- Drug uptake (Striatum): Active
- Ratio (Nucleic Acid [7]): > 3
- Ratio (Nucleic Acid [8]): > 5
- remaining at 2 min [9]: 99%
- Retention_time (Plasma): 10.5 min
- Drug uptake (Putamen): Active
SMILES: Cn1cc(-c2ccncc2)c(-c2ccc(OCc3nc4ccccc4cc3OCC[18F])cc2)n1
